Results taken from ChEMBL document CHEMBL4330094, “Potent Metabolic Sialylation Inhibitors Based on C-5-Modified Fluorinated Sialic Acids” (J Med Chem, 2019).
The source made the active and inactive calls. The rule behind the calls is not given here.

Tested on: B16-F10
Assay: Effect on total cell surface glycosylation in mouse B16F10 cells assessed as inhibition of biotinylated PHA-L lectin binding at 102.4 uM after 3 days by flow cytometry
Type: cell-based
Settings: b16-f10, 72 h
In short: (§1)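 B16-F10 cells were exposed 3 days to 102.4 µM compound or DMSO. Staining used biotinylated lectins (AAL 5, PNA 5, GSL-I 1, LCA 1, PHA-L 1, PSA 1, SJA 1, WGA 1 µg/ml) in carbo-free blocking buffer with 1 mM CaCl and 1 mM MgCl for 45-60 min at 4 °C, then streptavidin-PE for 20 min at 4 °C. Flow cytometry read-out was MFI, mean ± SEM from two independent experiments.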

Row | SMILES | Activity
1 | COC(=O)N[C@H]1[C@H]([C@H](OC(C)=O)[C@@H](COC(C)=O)OC(C)=O)OC(OC(C)=O)(C(=O)OC)[C@H](F)[C@@H]1OC(C)=O (some centres undefined) | Non-Toxic

Tested on: B16-F10
Assay: Effect on total cell surface glycosylation in mouse B16F10 cells assessed as inhibition of biotinylated SJA-lectin binding at 102.4 uM after 3 days by flow cytometry
Type: cell-based
Settings: b16-f10, 72 h
In short: as §1

Row | SMILES | Activity
2 | COC(=O)N[C@H]1[C@H]([C@H](OC(C)=O)[C@@H](COC(C)=O)OC(C)=O)OC(OC(C)=O)(C(=O)OC)[C@H](F)[C@@H]1OC(C)=O (some centres undefined) | Non-Toxic

Tested on: B16-F10
Assay: Effect on total cell surface glycosylation in mouse B16F10 cells assessed as inhibition of biotinylated AAL-lectin binding at 102.4 uM after 3 days by flow cytometry
Type: cell-based
Settings: b16-f10, 72 h
In short: as §1

Row | SMILES | Activity
3 | COC(=O)N[C@H]1[C@H]([C@H](OC(C)=O)[C@@H](COC(C)=O)OC(C)=O)OC(OC(C)=O)(C(=O)OC)[C@H](F)[C@@H]1OC(C)=O (some centres undefined) | Non-Toxic

Tested on: B16-F10
Assay: Effect on total cell surface glycosylation in mouse B16F10 cells assessed as inhibition of biotinylated LCA-lectin binding at 102.4 uM after 3 days by flow cytometry
Type: cell-based
Settings: b16-f10, 72 h
In short: as §1

Row | SMILES | Activity
4 | COC(=O)N[C@H]1[C@H]([C@H](OC(C)=O)[C@@H](COC(C)=O)OC(C)=O)OC(OC(C)=O)(C(=O)OC)[C@H](F)[C@@H]1OC(C)=O (some centres undefined) | Non-Toxic

Tested on: B16-F10
Assay: Effect on total cell surface glycosylation in mouse B16F10 cells assessed as inhibition of biotinylated GSL1-lectin binding at 102.4 uM after 3 days by flow cytometry
Type: cell-based
Settings: b16-f10, 72 h
In short: as §1

Row | SMILES | Activity
5 | COC(=O)N[C@H]1[C@H]([C@H](OC(C)=O)[C@@H](COC(C)=O)OC(C)=O)OC(OC(C)=O)(C(=O)OC)[C@H](F)[C@@H]1OC(C)=O (some centres undefined) | Non-Toxic

Tested on: B16-F10
Assay: Inhibition of sialyltransferase in mouse B16-F10 cells assessed as recovery time for sialylation at 25.6 uM pretreated for 3 days followed by washing and re-seeding and measured after 6 days by biotinylated MAL2 lectin-based flow cytometry
Type: cell-based
Settings: not given
In short: (§2)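 B16-F10 cells were pretreated 3 days with 25.6 or 51.2 µM compound or DMSO, washed, reseeded, and sampled daily for 6 days. They were stained with biotinylated MALII (5 µg/ml, 45-60 min, 4 °C) plus streptavidin-PE. Flow cytometry MFI was normalized to control as % lectin binding.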

Row | SMILES | sialylation recovery time
6 | COC(=O)N[C@H]1[C@H]([C@H](OC(C)=O)[C@@H](COC(C)=O)OC(C)=O)OC(OC(C)=O)(C(=O)OC)[C@H](F)[C@@H]1OC(C)=O (some centres undefined) | Active

Tested on: not listed separately
Assay: Inhibition of sialyltransferase in mouse B16F10 cells assessed as decrease in lectin binding after 3 days by biotinylated MAL2 lectin and streptavidin-PE based flow cytometry
Type: cell-based
Settings: not given
In short: (§3)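 Each cell line was incubated 3 days with increasing compound concentrations or equivalent DMSO. Cells were stained with biotinylated MALII (5 µg/ml) in carbo-free blocking buffer with 1 mM CaCl/MgCl for 45-60 min at 4 °C, washed in PBS/1% BSA/0.02% azide, then stained with streptavidin-PE for 20 min at 4 °C. For flow cytometry, MFI was normalized to control as % lectin binding.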

Row | EC50 [µM] | SMILES
7 | 4.89 | COC(=O)N[C@H]1[C@H]([C@H](OC(C)=O)[C@@H](COC(C)=O)OC(C)=O)OC(OC(C)=O)(C(=O)OC)[C@H](F)[C@@H]1OC(C)=O (some centres undefined)

Tested on: not listed separately
Assay: Inhibition of sialyltransferase in mouse EL4 cells assessed as decrease in lectin binding after 3 days by biotinylated MAL2 lectin and streptavidin-PE based flow cytometry
Type: cell-based
Settings: not given
In short: as §3

Row | EC50 [µM] | SMILES
8 | 59.2 | COC(=O)N[C@H]1[C@H]([C@H](OC(C)=O)[C@@H](COC(C)=O)OC(C)=O)OC(OC(C)=O)(C(=O)OC)[C@H](F)[C@@H]1OC(C)=O (some centres undefined)

Tested on: B16-F10
Assay: Effect on total cell surface glycosylation in mouse B16F10 cells assessed as inhibition of biotinylated PSA-lectin binding at 102.4 uM after 3 days by flow cytometry
Type: cell-based
Settings: b16-f10, 72 h
In short: as §1

Row | SMILES | Activity
9 | COC(=O)N[C@H]1[C@H]([C@H](OC(C)=O)[C@@H](COC(C)=O)OC(C)=O)OC(OC(C)=O)(C(=O)OC)[C@H](F)[C@@H]1OC(C)=O (some centres undefined) | Non-Toxic

Tested on: not listed separately
Assay: Inhibition of sialyltransferase in HEK293 cells assessed as decrease in lectin binding after 3 days by biotinylated MAL2 lectin and streptavidin-PE based flow cytometry
Type: cell-based, Homo sapiens
Settings: not given
In short: as §3

Row | EC50 [µM] | SMILES
10 | 3.31 | COC(=O)N[C@H]1[C@H]([C@H](OC(C)=O)[C@@H](COC(C)=O)OC(C)=O)OC(OC(C)=O)(C(=O)OC)[C@H](F)[C@@H]1OC(C)=O (some centres undefined)

Tested on: B16-F10
Assay: Relative inhibitory potency, ratio of SiaFAc to compound EC50 for inhibition of sialyltransferase in mouse B16-F10 cells
Type: cell-based
Settings: not given

Row | SMILES | Ratio EC50
11 | COC(=O)N[C@H]1[C@H]([C@H](OC(C)=O)[C@@H](COC(C)=O)OC(C)=O)OC(OC(C)=O)(C(=O)OC)[C@H](F)[C@@H]1OC(C)=O (some centres undefined) | 5

Tested on: B16-F10
Assay: Inhibition of sialyltransferase in mouse B16-F10 cells assessed as recovery time for sialylation at 51.2 uM pretreated for 3 days followed by washing and re-seeding and measured after 6 days by biotinylated MAL2 lectin-based flow cytometry
Type: cell-based
Settings: not given
In short: as §2

Row | SMILES | TIME [h]
12 | COC(=O)N[C@H]1[C@H]([C@H](OC(C)=O)[C@@H](COC(C)=O)OC(C)=O)OC(OC(C)=O)(C(=O)OC)[C@H](F)[C@@H]1OC(C)=O (some centres undefined) | 120 to 144

Tested on: not listed separately
Assay: Inhibition of sialyltransferase in human THP1 cells assessed as decrease in lectin binding after 3 days by biotinylated MAL2 lectin and streptavidin-PE based flow cytometry
Type: cell-based
Settings: not given
In short: as §3

Row | EC50 [µM] | SMILES
13 | 1.98 | COC(=O)N[C@H]1[C@H]([C@H](OC(C)=O)[C@@H](COC(C)=O)OC(C)=O)OC(OC(C)=O)(C(=O)OC)[C@H](F)[C@@H]1OC(C)=O (some centres undefined)

Tested on: B16-F10
Assay: Effect on total cell surface glycosylation in mouse B16F10 cells assessed as inhibition of biotinylated WGA-lectin binding at 102.4 uM after 3 days by flow cytometry
Type: cell-based
Settings: b16-f10, 72 h
In short: as §1

Row | SMILES | Activity
14 | COC(=O)N[C@H]1[C@H]([C@H](OC(C)=O)[C@@H](COC(C)=O)OC(C)=O)OC(OC(C)=O)(C(=O)OC)[C@H](F)[C@@H]1OC(C)=O (some centres undefined) | Non-Toxic

Tested on: B16-F10
Assay: Cytotoxicity against mouse B16F10 cells assessed as reduction in metabolic activity at 204.8 uM after 3 days by MTT assay
Type: ADME, cell-based
Settings: b16-f10, 72 h

Row | SMILES | Activity
15 | COC(=O)N[C@H]1[C@H]([C@H](OC(C)=O)[C@@H](COC(C)=O)OC(C)=O)OC(OC(C)=O)(C(=O)OC)[C@H](F)[C@@H]1OC(C)=O (some centres undefined) | Non-Toxic

Tested on: not listed separately
Assay: Inhibition of sialyltransferase in mouse 9464D cells assessed as decrease in lectin binding after 3 days by biotinylated MAL2 lectin and streptavidin-PE based flow cytometry
Type: cell-based
Settings: not given
In short: as §3

Row | EC50 [µM] | SMILES
16 | 18.3 | COC(=O)N[C@H]1[C@H]([C@H](OC(C)=O)[C@@H](COC(C)=O)OC(C)=O)OC(OC(C)=O)(C(=O)OC)[C@H](F)[C@@H]1OC(C)=O (some centres undefined)

Tested on: not listed separately
Assay: Inhibition of sialyltransferase in human HeLa cells assessed as decrease in lectin binding after 3 days by biotinylated MAL2 lectin and streptavidin-PE based flow cytometry
Type: cell-based
Settings: not given
In short: as §3

Row | EC50 [µM] | SMILES
17 | 6.33 | COC(=O)N[C@H]1[C@H]([C@H](OC(C)=O)[C@@H](COC(C)=O)OC(C)=O)OC(OC(C)=O)(C(=O)OC)[C@H](F)[C@@H]1OC(C)=O (some centres undefined)

Tested on: B16-F10
Assay: Effect on total cell surface glycosylation in mouse B16F10 cells assessed as inhibition of biotinylated PNA lectin binding at 102.4 uM after 3 days by flow cytometry
Type: cell-based
Settings: b16-f10, 72 h
In short: as §1

Row | SMILES | Activity
18 | COC(=O)N[C@H]1[C@H]([C@H](OC(C)=O)[C@@H](COC(C)=O)OC(C)=O)OC(OC(C)=O)(C(=O)OC)[C@H](F)[C@@H]1OC(C)=O (some centres undefined) | Non-Toxic

Tested on: B16-F10
Assay: Cytotoxicity against mouse B16F10 cells assessed as reduction in metabolic activity at <51.2 uM after 3 days by MTT assay
Type: ADME, cell-based
Settings: b16-f10, 72 h

Row | SMILES | Activity
19 | COC(=O)N[C@H]1[C@H]([C@H](OC(C)=O)[C@@H](COC(C)=O)OC(C)=O)OC(OC(C)=O)(C(=O)OC)[C@H](F)[C@@H]1OC(C)=O (some centres undefined) | Non-Toxic
